Laboratory results from article PMC6619336 (Clinical Pharmacology in Drug Development, 2018).
Read-outs that look alike come from different tables or passages of the source. Marks after values point to notes of the source that are not given here.

Legend:
[1] = assay type: in vivo, human
Method in brief: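 Healthy men (n = 6) got one fasted oral 200 mg dose of 14C-labelled test compound (1.8 MBq) in water with 8% hydroxypropyl-β-cyclodextrin. Urine and feces were collected for 8 days. Expired air was sampled predose to 72 h and trapped in 1 N hyamine hydroxide with phenolphthalein. Urine and feces were homogenized, and radioactivity was read by liquid scintillation. Urinary parent was measured by LC-MS/MS. CL_R = Ae/AUC over the largest common quantifiable interval.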

[2] = healthy volunteers, cited from earlier work
[3] = subjects with severe renal impairment; cited from earlier work
[4] = assay type: in vivo, human; remark: listed apart in the source
Method in brief: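 Six healthy men were dosed fasted, orally, once at 200 mg of 14C-labelled test compound (1.8 MBq) in water with 8% hydroxypropyl-β-cyclodextrin. Blood was drawn predose and from 15 min to 72 h, kept on ice, and spun at 1500g for 10 min at 4 °C within 30 min. Plasma radioactivity was read by liquid scintillation and parent by LC-MS/MS. Parameters were noncompartmental, with values below LLOQ set to zero.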

[5] = Metabolic profiling of 14C-amenamevir in plasma, urine and feces; assay type: in vivo, human; details: single oral 200 mg
Method in brief: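 After one fasted oral 200 mg dose of 14C-labelled test compound in 8% hydroxypropyl-β-cyclodextrin, healthy men gave plasma predose and at 0.5, 1, 2, 4, 6, 8, 10 and 12 h. Urine and fecal homogenates (stored at −70 °C) were also collected. Radiochromatograms were run by HPLC for all matrices. Urine and fecal metabolites were identified by LC-MS/MS.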

cytochrome P450 (CYP) 3A = details: cited from earlier work
VZV = details: preclinical studies; cited from earlier work
[6] = subjects with moderate hepatic impairment; cited from earlier work
[7] = 300‐mg dose (capsule); mean ± SD; study 15L‐CL‐002; cited from earlier work
[8] = 300‐mg dose (capsule); mean ± SD; study 15L‐CL‐001; cited from earlier work
[9] = Safety and tolerability of single-dose amenamevir in healthy volunteers; assay type: in vivo, human; details: single 200 mg dose; for subjects with treatment‐emergent AEs: 6 subjects dosed
Method in brief: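 Six healthy men aged 18–65 years received one fasted oral 200 mg dose and were monitored from screening through admission, discharge and a post-study visit. Adverse events were collected from spontaneous reports and non-leading questioning, coded with MedDRA v10.0, and graded for severity and treatment relation. Checks covered blood pressure, heart rate, ECG, physical examination, chemistry, hematology, urinalysis, serology and drug/alcohol screens.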

[10] = single 300‐mg (capsule) dose, day 1 of administration; study 15L‐CL‐003; cited from earlier work
[11] = single oral 200 mg, n = 5, mean ± SD, 8 days of sampling
[12] = ^14C‐radioactivity in plasma, single oral 200 mg, n = 6, mean ± SD
[13] = ^14C‐radioactivity in whole blood, single oral 200 mg, n = 6, mean ± SD
[14] = ^14C‐radioactivity, single oral 200 mg

For `Cc1cccc(C)c1N(CC(=O)Nc1ccc(-c2ncon2)cc1)C(=O)C1CCS(=O)(=O)CC1` [Amenamevir], the CL renal ([1]; human, urine and plasma, po, 200 mg) was 40.7 mL/min, the “dose eliminated by 168 hours after the dose” value ([1]; single oral 200 mg) was greater than 95% and the “Ae expired air (cumulative recovery of ^14C‐radioactivity)” value ([1]; single oral 200 mg, N = 6, listed as 14C‐amenamevir) was 0%. For the same compound, the “Ae urine (cumulative recovery of ^14C‐radioactivity)” value ([1]; single oral 200 mg, N = 6, mean ± SD, 8 days of sampling) was 20.6 ± 4.0%, the “Ae feces (cumulative recovery of ^14C‐radioactivity)” value [1, 11] was 74.6 ± 3.0 ^a % and the “Ae total (cumulative recovery of ^14C‐radioactivity)” value [1, 11] was 95.3%. The “Ae total (cumulative recovery of ^14C‐radioactivity)” value ([1]; single oral 200 mg, n = 5, mean ± SD, 8 days of sampling, listed as 14C‐amenamevir) was 95.3 ± 1.8 ^a %, the “Cumulative Aelast (amenamevir excreted into urine)” value ([1]; unchanged amenamevir in urine by LC‐MS/MS, single oral 200 mg, N = 6, mean ± SD) was 20.9 ± 5.5 mg and the “dose proportionality of pharmacokinetics” value [2] was “less than dose proportional”. For the same compound, the safety and tolerability ([2]; single doses of 5 to 2400 mg or 300 to 600 mg/day for 7 days) was “safe and well tolerated”, the “renal clearance in severe renal impairment” value [3] was “reduced renal clearance” and the AUCinf [4, 12] was 10,997 ± 2530 ng · h/mL. For the same compound, the AUClast [4, 12] was 10,076 ± 2912 ng · h/mL, the Cmax [4, 12] was 1041 ± 324 ng/mL and the t½ [4, 12] was 8.03 ± 0.81 h. The tmax ([4]; ^14C‐radioactivity in plasma, single oral 200 mg, n = 6, median (range)) was 1.00 (1.00–3.02) hours, the AUCinf [4, 13] was 10,425 ± 2265 ng · h/mL and the AUClast [4, 13] was 8530 ± 2263 ng·h/mL. For the same compound, the Cmax [4, 13] was 919 ± 284 ng/mL, the t½ [4, 13] was 9.19 ± 2.13 h and the tmax ([4]; ^14C‐radioactivity in whole blood, single oral 200 mg, n = 6, median (range)) was 1.00 (1.00–2.00) hours. The “Whole blood:plasma ratio of AUCinf” value [4, 14] was 0.951, the “Whole blood:plasma ratio of AUClast” value [4, 14] was 0.852 and the “Whole blood:plasma ratio of Cmax” value [4, 14] was 0.885. The AUC(0-inf) ([4]; human, plasma, po, 200 mg) was 8820 ± 2510 ng·h/mL, the AUC(0-t) ([4]; human, plasma, po, 200 mg) was 8690 ± 2490 ng·h/mL and the Cmax ([4]; human, plasma, po, 200 mg) was 1020 ± 404 ng/mL. The half-life ([4]; human, plasma, po, 200 mg) was 7.65 ± 0.49 h, the tmax ([4]; human, plasma, po, 200 mg) was 1.5 h and the “share of the administered dose in feces” value ([5]; feces 0 to 72 hours after the dose) was less than 0.1%. The “share of the total radioactivity in plasma” value ([5]; plasma samples 0.5 to 12 hours after the dose) was 80%, the “share of the total radioactivity excreted in urine” value ([5]; urine 0–48 hours after the dose) was “approximately 55%” and the “relation to CYP3A” value (cytochrome P450 (CYP) 3A) was “both a substrate and inducer”. For the same compound, the “activity against VZV compared with acyclovir and valacyclovir” value (VZV) was “more potent than acyclovir and valacyclovir”, the “pharmacokinetic profile in moderate hepatic impairment” value [6] was “not significantly altered” and the “half‐life” value [7] was 7.85 ± 1.62 h. For the same compound, the “peak concentration of drug in blood plasma” value [7] was 1093 ± 201 ng/mL, the “half‐life” value [8] was 6.88 ± 0.56 h and the “peak concentration of drug in blood plasma” value [8] was 1040 ± 264 ng/mL. For the same compound, the “clinical laboratory evaluations, vital signs, electrocardiogram recordings” value [9] was “No clinically important abnormalities”, the “deaths, serious AEs, or AEs resulting in discontinuation” value [9] was “No deaths, serious AEs, or AEs resulting in discontinuation were reported” and the “subjects with treatment‐emergent AEs” value [9] was 3. The “subjects with treatment‐emergent AEs” value ([9]; listed as amenamevir) was “Three”, the “severity of AEs” value ([9]; all 3 AEs) was “mild” and the safety and tolerability ([9]; healthy male subjects, n = 6) was “safe and well tolerated”. The “drug excreted in the urine” value [10] was 11.07% and the renal clearance [10] was 2.45 L/h.
